{"source": "ChEMBL document CHEMBL1136911", "about": "“6,7-Dihydro-5H-pyrrolo[1,2-a] imidazoles as potent and selective alpha1A adrenoceptor partial agonists” (Bioorg Med Chem Lett, 2009)", "key": {"[1]": {"experiment": "Lipophilicity, log D at pH 7.4", "settings": "buffer; call rule not given here"}, "CYP3A4": {"target": "CYP3A4 (Homo sapiens, UniProt P08684)", "sequence (P08684 whole entry)": "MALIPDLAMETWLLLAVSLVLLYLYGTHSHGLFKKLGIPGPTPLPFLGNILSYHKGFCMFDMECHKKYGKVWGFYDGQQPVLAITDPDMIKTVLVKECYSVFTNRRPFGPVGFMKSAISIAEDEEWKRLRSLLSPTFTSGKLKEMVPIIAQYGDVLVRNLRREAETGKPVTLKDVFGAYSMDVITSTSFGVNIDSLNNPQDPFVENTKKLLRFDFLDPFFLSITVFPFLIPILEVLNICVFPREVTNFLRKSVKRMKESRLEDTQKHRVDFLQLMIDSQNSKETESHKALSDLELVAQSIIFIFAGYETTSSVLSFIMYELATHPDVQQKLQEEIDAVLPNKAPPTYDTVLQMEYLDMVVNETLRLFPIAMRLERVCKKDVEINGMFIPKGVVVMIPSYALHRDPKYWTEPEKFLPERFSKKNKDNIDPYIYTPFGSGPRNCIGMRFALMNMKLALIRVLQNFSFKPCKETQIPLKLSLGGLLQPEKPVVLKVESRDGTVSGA", "experiment": "Inhibition of CYP3A4 at 3 uM", "type": "ADME"}, "[2]": {"target": "T1, Alpha-1B adrenergic receptor (Homo sapiens, UniProt P35368)", "T1 sequence (P35368 whole entry)": "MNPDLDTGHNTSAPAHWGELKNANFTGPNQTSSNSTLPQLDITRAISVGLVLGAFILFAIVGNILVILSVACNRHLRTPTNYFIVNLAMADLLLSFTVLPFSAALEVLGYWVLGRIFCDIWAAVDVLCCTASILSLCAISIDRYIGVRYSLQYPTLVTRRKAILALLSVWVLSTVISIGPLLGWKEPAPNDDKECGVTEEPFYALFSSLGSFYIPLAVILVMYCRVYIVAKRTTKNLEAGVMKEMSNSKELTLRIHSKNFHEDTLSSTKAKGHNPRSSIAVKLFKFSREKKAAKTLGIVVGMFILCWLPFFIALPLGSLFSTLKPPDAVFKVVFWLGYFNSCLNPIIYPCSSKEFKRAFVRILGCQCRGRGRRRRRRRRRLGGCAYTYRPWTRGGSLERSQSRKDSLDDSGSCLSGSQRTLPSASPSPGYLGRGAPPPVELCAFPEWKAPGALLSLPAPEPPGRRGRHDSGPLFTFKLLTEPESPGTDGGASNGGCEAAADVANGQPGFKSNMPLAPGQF", "experiment": "Agonist activity at human adrenergic Alpha-1B receptor expressed in CHO cells assessed as calcium mobilization by FLIPR", "type": "functional, cell-based", "in_short": "(§1)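 Human alpha1B (clone 11) or alpha1D (clone 23) receptor stably expressed in Chinese hamster ovary cells; receptor activation read as Gq-coupled calcium mobilisation with a calcium-sensitive fluorescent dye on FLIPR. Eleven-point concentration-response curves; Emax given as percent of the response to 10 µM phenylephrine. Values are geometric means of at least two experiments.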"}, "[3]": {"target": "T2, Alpha-2A adrenergic receptor (Homo sapiens, UniProt P08913)", "T2 sequence (P08913 whole entry)": "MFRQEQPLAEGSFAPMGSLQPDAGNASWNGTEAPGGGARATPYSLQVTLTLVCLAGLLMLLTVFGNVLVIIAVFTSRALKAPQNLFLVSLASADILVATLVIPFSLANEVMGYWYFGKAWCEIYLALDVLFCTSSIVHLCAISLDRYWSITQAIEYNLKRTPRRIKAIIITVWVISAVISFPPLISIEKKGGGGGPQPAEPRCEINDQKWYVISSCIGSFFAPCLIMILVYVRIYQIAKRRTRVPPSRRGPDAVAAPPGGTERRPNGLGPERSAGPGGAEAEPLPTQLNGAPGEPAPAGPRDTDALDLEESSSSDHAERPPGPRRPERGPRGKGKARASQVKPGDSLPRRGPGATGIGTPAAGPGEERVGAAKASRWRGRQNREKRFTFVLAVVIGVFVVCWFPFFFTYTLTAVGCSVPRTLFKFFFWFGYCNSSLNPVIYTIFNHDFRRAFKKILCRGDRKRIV", "experiment": "Inhibition of adrenergic alpha2A receptor"}, "[4]": {"experiment": "Apparent permeability from basolateral to apical side of MDCK cells expressing MDR1", "type": "ADME, cell-based, Canis lupus familiaris", "settings": "dog, MDCK-MDR1", "in_short": "(§2)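 MDCK cells expressing P-glycoprotein (mdr-1); transcellular flux measured at 10 µM substrate in the apical-to-basolateral and basolateral-to-apical directions, reported as Papp ×10^-6 cm s^-1.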"}, "CYP1A2": {"target": "T3, CYP1A2 (Homo sapiens, UniProt P05177)", "T3 sequence (P05177 whole entry)": "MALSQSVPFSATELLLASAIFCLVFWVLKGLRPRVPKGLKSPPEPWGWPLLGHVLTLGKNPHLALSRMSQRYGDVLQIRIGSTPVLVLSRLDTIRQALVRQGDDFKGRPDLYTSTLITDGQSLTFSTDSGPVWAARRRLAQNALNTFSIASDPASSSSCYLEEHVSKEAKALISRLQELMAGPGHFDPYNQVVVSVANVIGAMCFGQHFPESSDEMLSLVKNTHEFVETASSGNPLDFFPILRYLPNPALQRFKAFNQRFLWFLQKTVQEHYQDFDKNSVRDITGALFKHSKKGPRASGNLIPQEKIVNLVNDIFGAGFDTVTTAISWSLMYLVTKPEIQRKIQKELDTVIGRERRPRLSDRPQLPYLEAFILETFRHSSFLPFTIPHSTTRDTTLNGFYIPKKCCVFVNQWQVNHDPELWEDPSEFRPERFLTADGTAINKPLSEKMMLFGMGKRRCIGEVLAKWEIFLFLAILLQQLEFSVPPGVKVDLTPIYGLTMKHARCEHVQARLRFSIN", "experiment": "Inhibition of CYP1A2 at 3 uM", "type": "ADME"}, "[5]": {"target": "T4, Alpha-1A adrenergic receptor (Homo sapiens, UniProt P35348)", "T4 sequence (P35348 whole entry)": "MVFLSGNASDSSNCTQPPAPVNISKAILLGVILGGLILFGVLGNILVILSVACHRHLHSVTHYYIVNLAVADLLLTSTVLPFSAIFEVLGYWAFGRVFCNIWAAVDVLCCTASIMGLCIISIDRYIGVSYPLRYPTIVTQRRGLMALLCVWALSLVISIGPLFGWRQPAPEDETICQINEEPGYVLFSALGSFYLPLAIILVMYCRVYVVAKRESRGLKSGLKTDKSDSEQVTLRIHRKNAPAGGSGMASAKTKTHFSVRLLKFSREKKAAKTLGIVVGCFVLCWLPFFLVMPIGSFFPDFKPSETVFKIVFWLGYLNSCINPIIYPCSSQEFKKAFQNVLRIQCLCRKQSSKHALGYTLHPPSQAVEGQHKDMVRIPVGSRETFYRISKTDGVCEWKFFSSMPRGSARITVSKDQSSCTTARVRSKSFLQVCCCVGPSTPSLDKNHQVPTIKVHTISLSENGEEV", "experiment": "Agonist activity at human adrenergic alpha1A receptor expressed in CHO cells assessed as calcium mobilization by FLIPR", "type": "functional, cell-based"}, "[6]": {"experiment": "Intrinsic clearance in human liver microsomes", "type": "ADME, Microsome"}, "CYP2C9": {"target": "CYP2C9 (Homo sapiens, UniProt P11712)", "sequence (P11712 whole entry)": "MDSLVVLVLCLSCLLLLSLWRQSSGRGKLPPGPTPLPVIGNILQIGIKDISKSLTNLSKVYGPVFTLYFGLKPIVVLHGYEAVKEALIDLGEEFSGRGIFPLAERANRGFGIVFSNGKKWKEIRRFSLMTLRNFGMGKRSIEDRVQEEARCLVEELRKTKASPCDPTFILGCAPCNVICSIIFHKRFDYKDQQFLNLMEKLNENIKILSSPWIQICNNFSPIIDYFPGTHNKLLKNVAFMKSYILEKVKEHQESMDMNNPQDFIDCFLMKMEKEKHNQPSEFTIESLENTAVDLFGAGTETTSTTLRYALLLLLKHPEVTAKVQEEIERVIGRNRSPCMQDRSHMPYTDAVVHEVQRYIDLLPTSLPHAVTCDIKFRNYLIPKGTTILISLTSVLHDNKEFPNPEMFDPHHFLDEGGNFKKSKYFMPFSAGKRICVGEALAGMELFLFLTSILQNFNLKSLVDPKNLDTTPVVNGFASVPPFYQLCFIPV", "experiment": "Inhibition of CYP2C9 at 3 uM", "type": "ADME"}, "[7]": {"experiment": "Apparent permeability from apical to basolateral side of MDCK cells expressing MDR1", "type": "ADME, cell-based, Canis lupus familiaris", "settings": "dog, MDCK-MDR1", "in_short": "as §2"}, "[8]": {"target": "T5, Alpha-1D adrenergic receptor (Homo sapiens, UniProt P25100)", "T5 sequence (P25100 whole entry)": "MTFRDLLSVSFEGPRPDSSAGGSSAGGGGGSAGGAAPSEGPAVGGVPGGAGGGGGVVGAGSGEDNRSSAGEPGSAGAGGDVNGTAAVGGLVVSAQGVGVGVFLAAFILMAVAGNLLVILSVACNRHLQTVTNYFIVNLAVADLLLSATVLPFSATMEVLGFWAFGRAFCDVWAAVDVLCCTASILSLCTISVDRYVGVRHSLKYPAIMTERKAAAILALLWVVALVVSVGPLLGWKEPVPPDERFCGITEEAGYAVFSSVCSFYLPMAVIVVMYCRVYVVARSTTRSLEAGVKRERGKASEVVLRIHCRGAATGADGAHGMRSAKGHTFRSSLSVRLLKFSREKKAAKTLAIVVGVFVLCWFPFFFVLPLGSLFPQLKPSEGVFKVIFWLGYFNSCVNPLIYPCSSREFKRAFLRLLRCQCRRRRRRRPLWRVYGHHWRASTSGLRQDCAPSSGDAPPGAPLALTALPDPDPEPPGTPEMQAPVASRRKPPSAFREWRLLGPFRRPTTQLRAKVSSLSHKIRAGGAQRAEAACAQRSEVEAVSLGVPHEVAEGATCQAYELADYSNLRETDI", "experiment": "Agonist activity at human adrenergic Alpha-1D receptor expressed in CHO cells assessed as calcium mobilization by FLIPR", "type": "functional, cell-based", "in_short": "as §1"}, "CYP2D6": {"target": "CYP2D6 (Homo sapiens, UniProt P10635)", "sequence (P10635 whole entry)": "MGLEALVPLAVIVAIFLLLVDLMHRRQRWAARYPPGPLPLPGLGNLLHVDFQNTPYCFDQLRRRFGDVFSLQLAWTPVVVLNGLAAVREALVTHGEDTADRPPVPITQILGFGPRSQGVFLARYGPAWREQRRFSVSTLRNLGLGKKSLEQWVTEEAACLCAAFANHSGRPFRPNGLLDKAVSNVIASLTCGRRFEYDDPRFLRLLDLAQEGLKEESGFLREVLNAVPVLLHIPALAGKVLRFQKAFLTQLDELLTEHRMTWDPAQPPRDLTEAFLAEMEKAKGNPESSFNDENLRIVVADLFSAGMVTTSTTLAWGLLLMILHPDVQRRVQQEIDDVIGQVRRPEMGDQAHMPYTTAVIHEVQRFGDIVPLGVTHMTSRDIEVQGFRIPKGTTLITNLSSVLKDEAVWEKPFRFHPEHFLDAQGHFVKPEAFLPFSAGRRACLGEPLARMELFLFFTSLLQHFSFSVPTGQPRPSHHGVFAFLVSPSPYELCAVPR", "experiment": "Inhibition of CYP2D6 at 3 uM", "type": "ADME"}, "[9]": {"target": "Voltage-gated inwardly rectifying potassium channel KCNH2 (Homo sapiens, UniProt Q12809)", "sequence (Q12809 whole entry)": "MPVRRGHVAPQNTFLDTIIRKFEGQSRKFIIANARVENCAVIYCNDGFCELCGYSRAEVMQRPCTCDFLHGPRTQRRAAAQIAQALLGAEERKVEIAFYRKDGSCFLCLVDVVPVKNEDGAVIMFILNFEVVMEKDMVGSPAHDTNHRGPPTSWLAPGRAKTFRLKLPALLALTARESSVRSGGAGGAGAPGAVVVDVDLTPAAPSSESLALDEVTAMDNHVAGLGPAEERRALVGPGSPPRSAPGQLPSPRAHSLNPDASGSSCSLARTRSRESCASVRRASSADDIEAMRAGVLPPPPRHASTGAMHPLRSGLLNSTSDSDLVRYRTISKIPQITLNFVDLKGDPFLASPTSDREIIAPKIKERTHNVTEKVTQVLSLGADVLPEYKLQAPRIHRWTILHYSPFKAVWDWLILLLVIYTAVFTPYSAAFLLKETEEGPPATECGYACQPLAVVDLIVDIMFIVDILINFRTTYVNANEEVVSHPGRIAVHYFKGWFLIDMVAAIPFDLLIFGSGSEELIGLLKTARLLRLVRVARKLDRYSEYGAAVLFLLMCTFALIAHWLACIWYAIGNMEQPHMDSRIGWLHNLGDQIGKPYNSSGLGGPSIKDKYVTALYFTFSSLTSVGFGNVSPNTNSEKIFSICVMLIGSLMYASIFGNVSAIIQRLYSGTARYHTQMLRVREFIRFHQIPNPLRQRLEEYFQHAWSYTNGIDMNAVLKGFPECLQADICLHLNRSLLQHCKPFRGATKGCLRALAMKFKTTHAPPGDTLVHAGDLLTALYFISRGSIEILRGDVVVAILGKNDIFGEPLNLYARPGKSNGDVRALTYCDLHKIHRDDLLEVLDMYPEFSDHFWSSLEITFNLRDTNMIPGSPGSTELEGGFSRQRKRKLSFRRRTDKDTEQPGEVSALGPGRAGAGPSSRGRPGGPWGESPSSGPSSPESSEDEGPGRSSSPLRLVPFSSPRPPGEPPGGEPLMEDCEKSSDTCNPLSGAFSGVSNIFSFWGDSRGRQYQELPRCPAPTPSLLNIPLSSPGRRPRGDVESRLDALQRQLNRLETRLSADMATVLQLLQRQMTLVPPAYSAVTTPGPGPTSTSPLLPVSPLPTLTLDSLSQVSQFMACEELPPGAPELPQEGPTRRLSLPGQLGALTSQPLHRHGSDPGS", "experiment": "Inhibition of human ERG up to 22 uM"}}, "data": [{"compound": "Fc1ccc(-c2cncnc2)c(C2Cc3nccn3C2)c1", "note": "(stereo not drawn)", "values": [{"measurement": "logD", "setting": "[1]", "result": 1.3}, {"measurement": "inhibition at 3 µM", "setting": "CYP3A4", "result": "< 10", "unit": "%"}, {"measurement": "EC50", "setting": "[2]", "result": "> 10", "unit": "µM"}, {"measurement": "Ki", "setting": "[3]", "result": "> 2.78", "unit": "µM"}, {"measurement": "Papp B→A", "setting": "[4]", "result": 39, "unit": "×10⁻⁶ cm/s"}, {"measurement": "inhibition at 3 µM", "setting": "CYP1A2", "result": "< 10", "unit": "%"}, {"measurement": "EC50", "setting": "[5]", "result": 0.001, "unit": "µM"}, {"measurement": "microsomal CLint", "setting": "[6]", "result": "< 8", "unit": "µL/min/mg"}, {"measurement": "inhibition at 3 µM", "setting": "CYP2C9", "result": "< 10", "unit": "%"}, {"measurement": "Papp A→B", "setting": "[7]", "result": 34, "unit": "×10⁻⁶ cm/s"}, {"measurement": "EC50", "setting": "[8]", "result": "> 2.6", "unit": "µM"}, {"measurement": "inhibition at 3 µM", "setting": "CYP2D6", "result": "< 10", "unit": "%"}, {"measurement": "inhibition (INH)", "setting": "[9]", "result": "Not Active"}]}]}
